Results published in ChEMBL document CHEMBL3244177, “Synthesis and prostaglandin-like activity of 2-(trans-3-hydroxy-1-octenyl)-3-indoleheptanoic acid” (J Med Chem, 1978).
Calls of active or inactive are those of the source. The calls are words filed in the database; no cut-off is given here.

Key:
Format in all cases: tissue-based
Cavia porcellus [1] = organism: Cavia porcellus; assay: Effect on Prostaglandin receptor-induced contraction in guinea pig ileum assessed as intrinsic activity at 0.4 ug by kymography relative to PGE1
In short: (§1)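 Guinea-pig terminal ileum in a 3-mL oxygenated Tyrode bath at 30 °C with cyproheptadine 3 × 10^-9 mol/L. Dosed at 5-min intervals, 30 s contact, isotonic lever on a smoked drum. Final concentrations were 3.6–17.9 × 10^-7 mol/L for the compound and 0.94–18.8 × 10^-9 mol/L for PGE1 standards. Activity bracketed between two PGE1 doses, mean of five observations.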

Rattus norvegicus [2] = organism: Rattus norvegicus; assay: Effect on Prostaglandin receptor-induced contraction in rat stomach fundus strip assessed as intrinsic activity at 0.8 ug by kymography relative to PGE1
In short: (§2)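 Rat fundus strips in Krebs, dosed once tone was constant. Final bath concentrations were 2.70–13.5 × 10^-7 mol/L for the compound and 0.70–14.0 × 10^-9 mol/L for PGE1 standards, from ethanol stocks. Auxotonic kymograph recording, 10-min cycle, 90 s contact. PGE1-like activity was bracketed between two PGE1 standard doses, mean of five observations per concentration.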

Cavia porcellus [3] = organism: Cavia porcellus; assay: Effect on Prostaglandin receptor-induced contraction in guinea pig ileum assessed as intrinsic activity at 2.0 ug by kymography relative to PGE1; in short: as §1
Rattus norvegicus [4] = organism: Rattus norvegicus; assay: Effect on Prostaglandin receptor-induced contraction in rat stomach fundus strip assessed as intrinsic activity at 2.0 ug by kymography relative to PGE1; in short: as §2
Rattus norvegicus [5] = organism: Rattus norvegicus; assay: Effect on Prostaglandin receptor-induced contraction in rat stomach fundus strip assessed as intrinsic activity at 1.6 ug by kymography relative to PGE1; in short: as §2
[6] = Competitive inhibition of Prostaglandin receptor in rat stomach fundus strip assessed as inhibition of PGE1-induced contraction by kymography
In short: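 Rat stomach fundus strip contractions to PGE1 11.3 × 10^-9 mol/L compared with and without analogue at 2.15–21.5 × 10^-6 mol/L. Stock in ethanol, diluted in Krebs. Kymograph with auxotonic lever, load 1 g baseline and 3 g maximal, 10-min dose cycle, 90 s contact. Approximate IC50 taken from the inhibition concentration-response curve in four preparations.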

Rattus norvegicus [7] = organism: Rattus norvegicus; assay: Effect on Prostaglandin receptor-induced contraction in rat stomach fundus strip assessed as intrinsic activity at 0.4 ug by kymography relative to PGE1; in short: as §2
Rattus norvegicus [8] = organism: Rattus norvegicus; assay: Induction of Prostaglandin receptor-induced adenylate cyclase activation in rat liver homogenate assessed as increase in cAMP level at 6.7 to 13.4 x 10^-3 M after 10 mins relative to control
In short: (§3)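 Rat liver homogenate adenylate cyclase, 10 min at 37 °C in Tris-HCl 0.1 mol/L pH 8.0 with ATP 4 × 10^-3, MgSO4 15 × 10^-3, GTP 5 × 10^-4, EGTA 1 × 10^-4 and theophylline 5 × 10^-3 mol/L. Stopped by 2 min boiling, then frozen, thawed and centrifuged. cAMP in the supernatant measured by the Brown method, saline blanks, four replicates.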

Cavia porcellus [9] = organism: Cavia porcellus; assay: Effect on Prostaglandin receptor-induced contraction in guinea pig ileum assessed as intrinsic activity at 1.6 ug by kymography relative to PGE1; in short: as §1
Cavia porcellus [10] = organism: Cavia porcellus; assay: Effect on Prostaglandin receptor-induced contraction in guinea pig ileum assessed as intrinsic activity at 0.8 ug by kymography relative to PGE1; in short: as §1
Rattus norvegicus [11] = organism: Rattus norvegicus; assay: Induction of Prostaglandin receptor-induced adenylate cyclase activation in rat liver homogenate assessed as increase in cAMP level at equimolar dose of 2.8 x 10^-5 mol/L PGE1 after 10 mins relative to control; in short: as §3
Rattus norvegicus [12] = organism: Rattus norvegicus; assay: Inhibition of Prostaglandin receptor-induced adenylate cyclase activation in rat liver homogenate assessed as cAMP level at 6.7 to 13.4 x 10^-3 M after 10 mins relative to control

Intrinsic activity (Rattus norvegicus [2]): 0.00075
Intrinsic activity (Rattus norvegicus [4]): 0.00055
Intrinsic activity (Rattus norvegicus [5]): 0.00056
IC50 [6]: 11.8 µM
Intrinsic activity (Rattus norvegicus [7]): 0.00075
Activity (Rattus norvegicus [8]): Active
Activity (Rattus norvegicus [11]): inactive
inhibition (Rattus norvegicus [12]): 40%
SMILES: CCCCCC(O)/C=C/c1[nH]c2ccccc2c1CCCCCCC(=O)O (configuration not stated)
Intrinsic activity (Cavia porcellus [1]): 0.004
Intrinsic activity (Cavia porcellus [3]): 0.0057
Intrinsic activity (Cavia porcellus [9]): 0.0014
Intrinsic activity (Cavia porcellus [10]): 0.0029
